In ChEMBL document CHEMBL1138555, “N-acylated and N,N'-diacylated imidazolidine-2-thione derivatives and N,N'-diacylated tetrahydropyrimidine-2(1H)-thione analogues: synthesis and antiproliferative activity” (Eur J Med Chem, 2009):
The source made the active and inactive calls. The calls are words filed in the database; no cut-off is given here.

Tests used:
[1] = test system: Human immunodeficiency virus 1; assay: Antiviral activity against HIV1 in human MT4 cells assessed as prevention of virus-induced cytopathogenicity; type: functional, organism-based
Outline: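 MT-4 cells, 1 × 10⁴ per well, with serial compound dilutions from a 100 mM DMSO stock. Infected with HIV-1 at 100 CCID50. Four-day incubation at 37 °C, then viable cells measured by MTT. Read-out is inhibition of virus-induced cytopathogenicity, assessed at non-cytotoxic concentrations.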

SW-620 = assay: Growth inhibition of human SW620 cells after 48 hrs by sulforhodamine B assay; type: functional; conditions: SW-620, 48 h
Outline: (§1)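 NCI in vitro panel screen. Compounds tested at five 10-fold dilutions, 10^-4 to 10^-8 M. Cells in 96-well plates were exposed for the last 48 h of a 72 h incubation. Viability/growth was read by sulforhodamine B protein assay. GI50 is the concentration giving 50% growth inhibition. Values beyond the tested range are reported as greater or less than the maximum or minimum concentration.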

SK-OV-3 = assay: Growth inhibition of human SKOV3 cells after 48 hrs by sulforhodamine B assay; type: functional; conditions: SK-OV-3, 48 h
Outline: (§2)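 NCI screen panel. Five 10-fold concentrations from 10^-4 to 10^-8 M. Exposure for the last 48 h of a 72 h incubation. Growth estimated by sulforhodamine B protein assay. GI50 is the concentration giving 50% growth inhibition. Where that level was not reached or was exceeded, the value is given as above or below the highest or lowest concentration tested.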

CCRF-CEM = assay: Growth inhibition of human CCRF-CEM cells after 48 hrs by sulforhodamine B assay; type: functional; outline: as §2
NCI-H522 = assay: Growth inhibition of human NCI-H522 cells after 48 hrs by sulforhodamine B assay; type: functional; conditions: NCI-H522, 48 h; outline: as §2
BT-549 = assay: Growth inhibition of human BT549 cells after 48 hrs by sulforhodamine B assay; type: functional; conditions: BT-549, 48 h; outline: as §2
OVCAR-3 = assay: Growth inhibition of human OVCAR-3 cells after 48 hrs by sulforhodamine B assay; type: functional; conditions: OVCAR-3, 48 h; outline: as §2
MT4 = assay: Antiproliferative activity against human MT4 cells assessed as reduction of growth by MTT assay; type: functional, cell-based
Outline: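 MT-4 lymphoblastoid T cells (ATCC) in RPMI 1640 with 10% FCS, penicillin/streptomycin, checked for mycoplasma. 1 × 10⁴ mock-infected cells per well with serial dilutions from a 100 mM DMSO stock. Incubated 4 days at 37 °C, viable cells counted by MTT. IC50 versus untreated controls by linear regression. Mean of three separate experiments.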

SF-295 = assay: Growth inhibition of human SF295 cells after 48 hrs by sulforhodamine B assay; type: functional; conditions: SF-295, 48 h; outline: as §2
IGROV-1 = assay: Growth inhibition of human IGROV1 cells after 48 hrs by sulforhodamine B assay; type: functional; conditions: IGROV-1, 48 h; outline: as §2
SK-MEL-28 = assay: Growth inhibition of human SK-MEL-28 cells after 48 hrs by sulforhodamine B assay; type: functional; conditions: SK-MEL-28, 48 h; outline: as §2
UACC-257 = assay: Growth inhibition of human UACC257 cells after 48 hrs by sulforhodamine B assay; type: functional; conditions: UACC-257, 48 h; outline: as §1
K562 = assay: Growth inhibition of human K562 cells after 48 hrs by sulforhodamine B assay; type: functional; conditions: K562, 48 h; outline: as §2
NCI-H23 = assay: Growth inhibition of human NCI-H23 cells after 48 hrs by sulforhodamine B assay; type: functional; conditions: NCI-H23, 48 h; outline: as §2
MCF7 = assay: Growth inhibition of human MCF7 cells after 48 hrs by sulforhodamine B assay; type: functional; conditions: MCF7, 48 h; outline: as §2
SK-MEL-2 = assay: Growth inhibition of human SK-MEL-2 cells after 48 hrs by sulforhodamine B assay; type: functional; conditions: SK-MEL-2, 48 h; outline: as §2
KM12 = assay: Growth inhibition of human KM12 cells after 48 hrs by sulforhodamine B assay; type: functional; conditions: KM12, 48 h; outline: as §2
M14 = assay: Growth inhibition of human M14 cells after 48 hrs by sulforhodamine B assay; type: functional; conditions: M14, 48 h; outline: as §2
MDA-MB-435 = assay: Growth inhibition of human MDA-MB-435 cells after 48 hrs by sulforhodamine B assay; type: functional; conditions: MDA-MB-435, 48 h; outline: as §2
U-251 = assay: Growth inhibition of human U251 cells after 48 hrs by sulforhodamine B assay; type: functional; conditions: U-251, 48 h; outline: as §1
UACC-62 = assay: Growth inhibition of human UACC62 cells after 48 hrs by sulforhodamine B assay; type: functional; conditions: UACC-62, 48 h; outline: as §1
LOX IMVI = assay: Growth inhibition of human LOXIMVI cells after 48 hrs by sulforhodamine B assay; type: functional; outline: as §2
CAKI-1 = assay: Growth inhibition of human Caki1 cells after 48 hrs by sulforhodamine B assay; type: functional; conditions: CAKI-1, 48 h; outline: as §2
EKVX = assay: Growth inhibition of human EKVX cells after 48 hrs by sulforhodamine B assay; type: functional; outline: as §2
NCI-H460 = assay: Growth inhibition of human NCI-H460 cells after 48 hrs by sulforhodamine B assay; type: functional; conditions: NCI-H460, 48 h; outline: as §2
HT-29 = assay: Growth inhibition of human HT-29 cells after 48 hrs by sulforhodamine B assay; type: functional; conditions: HT-29, 48 h; outline: as §2
HCT-116 = assay: Growth inhibition of human HCT116 cells after 48 hrs by sulforhodamine B assay; type: functional; conditions: HCT-116, 48 h; outline: as §2
SR = assay: Growth inhibition of human SR cells after 48 hrs by sulforhodamine B assay; type: functional; outline: as §1
A549 = assay: Growth inhibition of human A549 cells after 48 hrs by sulforhodamine B assay; type: functional; conditions: A549, 48 h; outline: as §2
HOP-92 = assay: Growth inhibition of human HOP92 cells after 48 hrs by sulforhodamine B assay; type: functional; conditions: HOP-92, 48 h; outline: as §2
UO-31 = assay: Growth inhibition of human UO31 cells after 48 hrs by sulforhodamine B assay; type: functional; conditions: UO-31, 48 h; outline: as §1
MOLT-4 = assay: Growth inhibition of human MOLT4 cells after 48 hrs by sulforhodamine B assay; type: functional; conditions: MOLT-4, 48 h; outline: as §2
TK-10 = assay: Growth inhibition of human TK10 cells after 48 hrs by sulforhodamine B assay; type: functional; conditions: TK-10, 48 h; outline: as §1
SN12C = assay: Growth inhibition of human SN12C cells after 48 hrs by sulforhodamine B assay; type: functional; outline: as §1
786-0 = assay: Growth inhibition of human 786-0 cells after 48 hrs by sulforhodamine B assay; type: functional; conditions: 786-0, 48 h; outline: as §2
OVCAR-4 = assay: Growth inhibition of human OVCAR4 cells after 48 hrs by sulforhodamine B assay; type: functional; conditions: OVCAR-4, 48 h; outline: as §2
COLO 205 = assay: Growth inhibition of human COLO205 cells after 48 hrs by sulforhodamine B assay; type: functional; conditions: COLO 205, 48 h; outline: as §2
HL-60(TB) = assay: Growth inhibition of human HL-60(TB) cells after 48 hrs by sulforhodamine B assay; type: functional; conditions: HL-60, 48 h
Outline: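 NCI 60-cell-line screen protocol: cells exposed to compound at five 10-fold dilutions from 10^-4 to 10^-8 M for the last 48 h of a 72 h incubation. Sulforhodamine B protein assay estimated viability/growth. GI50 (50% growth inhibition) derived; where not reached or exceeded, reported as greater or less than the highest or lowest concentration tested.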

HOP-62 = assay: Growth inhibition of human HOP62 cells after 48 hrs by sulforhodamine B assay; type: functional; conditions: HOP-62, 48 h; outline: as §2
Malme-3M = assay: Growth inhibition of human MALME-3M cells after 48 hrs by sulforhodamine B assay; type: functional; outline: as §2
ACHN = assay: Growth inhibition of human ACHN cells after 48 hrs by sulforhodamine B assay; type: functional; outline: as §2
NCI-H322M = assay: Growth inhibition of human NCI-H322M cells after 48 hrs by sulforhodamine B assay; type: functional; outline: as §2
SF-268 = assay: Growth inhibition of human SF268 cells after 48 hrs by sulforhodamine B assay; type: functional; conditions: SF-268, 48 h; outline: as §2
PC-3 = assay: Growth inhibition of human PC3 cells after 48 hrs by sulforhodamine B assay; type: functional; conditions: PC-3, 48 h; outline: as §2
HCT-15 = assay: Growth inhibition of human HCT15 cells after 48 hrs by sulforhodamine B assay; type: functional; conditions: HCT-15, 48 h; outline: as §2
NCI/ADR-RES = assay: Growth inhibition of human NCI/ADR-RES cells after 48 hrs by sulforhodamine B assay; type: functional; outline: as §2
RXF 393 = assay: Growth inhibition of human RXF393 cells after 48 hrs by sulforhodamine B assay; type: functional; conditions: RXF 393, 48 h; outline: as §2
MDA-MB-231 = assay: Growth inhibition of human MDA-MB-231 cells after 48 hrs by sulforhodamine B assay; type: functional; conditions: MDA-MB-231, 48 h; outline: as §2
SNB-19 = assay: Growth inhibition of human SNB19 cells after 48 hrs by sulforhodamine B assay; type: functional; conditions: SNB-19, 48 h; outline: as §1
DU-145 = assay: Growth inhibition of human DU145 cells after 48 hrs by sulforhodamine B assay; type: functional; conditions: DU-145, 48 h; outline: as §2
OVCAR-8 = assay: Growth inhibition of human OVCAR8 cells after 48 hrs by sulforhodamine B assay; type: functional; conditions: OVCAR-8, 48 h; outline: as §2
SK-MEL-5 = assay: Growth inhibition of human SK-MEL-5 cells after 48 hrs by sulforhodamine B assay; type: functional; conditions: SK-MEL-5, 48 h; outline: as §2
[2] = Growth inhibition of human […] cells after 48 hrs by sulforhodamine B assay; type: functional; outline: as §2

CC(=O)C(=CN1CCNC1=S)C(C)=O
Activity [1]: inactive

N#C/C(=C\N1CCN(C(=O)c2ccco2)C1=S)C(=O)Nc1ccc(Cl)cc1
GI50 (SW-620): 17.3 µM
GI50 (SK-OV-3): 41.2 µM
GI50 (CCRF-CEM): 22.5 µM
GI50 (NCI-H522): 16.7 µM
GI50 (BT-549): 8.6 µM
GI50 (OVCAR-3): 15.5 µM
IC50 (MT4): 6.5 µM
GI50 (SF-295): 20.2 µM
GI50 (IGROV-1): 25.3 µM
GI50 (SK-MEL-28): 18.7 µM
GI50 (UACC-257): 16.5 µM
GI50 (K562): 16.1 µM
GI50 (NCI-H23): 12.3 µM
GI50 (MCF7): 21 µM
GI50 (SK-MEL-2): 16.7 µM
GI50 (KM12): 16.3 µM
GI50 (M14): 14.2 µM
GI50 (MDA-MB-435): 15.2 µM
GI50 (U-251): 17.3 µM
GI50 (UACC-62): 16.9 µM
GI50 (LOX IMVI): 16.7 µM
GI50 (CAKI-1): 13.2 µM
GI50 (EKVX): 0.01 µM
GI50 (NCI-H460): 19.9 µM
GI50 (HT-29): 21.4 µM
GI50 (HCT-116): 15.2 µM
GI50 (SR): 1.6 µM
GI50 (A549): 25.8 µM
GI50 (HOP-92): 21.5 µM
GI50 (UO-31): 12 µM
GI50 (MOLT-4): 17.7 µM
GI50 (TK-10): 19.4 µM
GI50 (SN12C): 11.8 µM
GI50 (786-0): 17.4 µM
GI50 (OVCAR-4): 25.2 µM
GI50 (COLO 205): 25.6 µM
GI50 (HL-60(TB)): 10.5 µM
GI50 (HOP-62): 25.7 µM
GI50 (Malme-3M): 21.4 µM
GI50 (ACHN): 15.3 µM
GI50 (NCI-H322M): 28.6 µM
GI50 (SF-268): 17.8 µM
GI50 (PC-3): 18.9 µM
GI50 (HCT-15): 21.3 µM
GI50 (NCI/ADR-RES): 28.1 µM
GI50 (RXF 393): 13.1 µM
GI50 (MDA-MB-231): 18.4 µM
GI50 (SNB-19): 27.6 µM
GI50 (DU-145): 15.9 µM
GI50 (OVCAR-8): 20.6 µM
GI50 (SK-MEL-5): 11.2 µM
GI50 [2]: 10.5 µM
